miR122 inh – miR-122 Renilla sensor signal increase in Huh7, primary screen, miR-122 inhibitor project, cell-based, single point, plate reader | activation (reporter increase), % at 12.5 µM | Huh7 miR-122 Renilla luciferase sensor, 48 h; neutral wells = 0, positive control = 100 | AID 602342, 2012 | 340,000 compounds, 0.3% hits;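 active means mean replicate activation score at least 90 and every replicate individually at or above 90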;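 further: higher luciferase means less miR-122 activity so hits act as miR-122 inhibitors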
Jurkat NFkB inh – inhibitors of induced NF-kB luciferase reporter, primary screen, TCR NF-kB activation inhibitor project, cell-based, luminescence, uHTS. Jurkat, PMA/ionomycin-induced NF-kB luciferase reporter. inhibition, % at 4 µM. 330,000 compounds, 0.53% hits. AID 435003, 2010; in the data active means inhibition above about 50%
NR2E3 ag-1 – inhibitors of NR2E3-RetCOR corepressor binding, primary screen, NR2E3 agonist project, biochemical, TR-FRET, GST-NR2E3, biotin-RetCOR; 1536-well; inhibition of corepressor binding, % at 4.78 µM; 320,000 compounds, 0.12% hits;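 active means percent inhibition above the cutoff of mean plus 3 SD of all tested compounds, set per screening campaign, cut at about 20% in these data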;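 further: 0% = DMSO wells and 100% = biotin wells as full block of FRET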
Target sequence (Q9Y5X4 whole entry, looked up): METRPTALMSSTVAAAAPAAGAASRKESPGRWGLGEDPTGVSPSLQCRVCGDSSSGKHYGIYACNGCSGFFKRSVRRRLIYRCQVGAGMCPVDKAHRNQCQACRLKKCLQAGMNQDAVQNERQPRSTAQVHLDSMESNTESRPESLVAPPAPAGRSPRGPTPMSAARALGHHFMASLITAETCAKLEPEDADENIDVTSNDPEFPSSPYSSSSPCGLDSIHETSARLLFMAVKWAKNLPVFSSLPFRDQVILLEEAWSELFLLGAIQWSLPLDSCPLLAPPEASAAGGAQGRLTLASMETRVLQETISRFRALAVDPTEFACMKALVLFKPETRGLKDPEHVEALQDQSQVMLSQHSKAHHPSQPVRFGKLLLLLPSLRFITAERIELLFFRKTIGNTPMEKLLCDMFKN
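Test system – NR2E3–RetCOR corepressor complex · Quantity – NR2E3 fusion 1.35 nM · Buffer or medium – Tris pH 7.5 · Incubation – Compound–protein incubation for 5 h at 4 °C · Technique – TR-FRET, Eu(K)-anti-GST donor, streptavidin-D2 acceptor, ex 340, em 617/671 nm · Evaluation – percent inhibition of 671/617 nm emission ratio versus biotin and DMSO controls · Plate – 1536-well format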
FGF22 binding – binders of human FGF22 protein, primary screen, FGF22 synaptogenesis inhibitor project, biophysical, thermal shift, single point. recombinant FGF22 thermal shift, SYPRO orange fluorescence; percent of sucrose octasulfate shift, DMSO zero. activity (Tm shift, normalised), % at 9.99 µM. 340,000 compounds, 1.5% hits;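 active means mean Tm shift, scaled 0 neutral to 100 positive control, at about 1.3% or above, every replicate too, limit read from the data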
Target sequence (Q9HCT0 whole entry, looked up): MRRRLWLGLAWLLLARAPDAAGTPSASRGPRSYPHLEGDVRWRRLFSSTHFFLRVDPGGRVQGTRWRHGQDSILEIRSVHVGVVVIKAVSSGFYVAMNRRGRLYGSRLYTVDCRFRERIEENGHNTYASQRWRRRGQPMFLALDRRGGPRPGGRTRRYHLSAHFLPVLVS
697 NFkB inh – inhibitors of PMA/ionomycin-induced NF-kB reporter, 697 cells, primary screen, B-cell NF-kB inhibitor project, cell-based, luminescence, uHTS; 330,000 compounds, 0.33% hits; 697 B-cell NF-kB luciferase reporter, 16 h; AID 435022, 2010; inhibition, % at 4 µM; in the data active means inhibition above about 35%
NR2E3 ag-2 – NR2E3 agonists in two-hybrid cells, primary screen, cell-based, luminescence, CHO-S, Gal4-NCOR/VP16-NR2E3; inhibition of corepressor binding, % at 3.98 µM; luciferase; 360,000 compounds, 0.35% hits; Photoreceptor-specific nuclear receptor (Homo sapiens), Q9Y5X4; AID 602229, 2012;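 active means inhibition above the mean of all tested compounds plus 3 SD, cut at about 70% in these data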;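 further: 0% = DMSO with NR2E3 transfected cells and 100% = cells lacking NR2E3 construct; higher means lower luciferase signal from less NR2E3 corepressor binding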
The depositor's hits bear a star; / = not tested or not shown; ! = not active in a repeat; [ ] = dose if it differs, or a comment. This is a sample that favours compounds with a hit; in the whole collection about 2.2% have one here.

SMILES	miR122 inh	Jurkat NFkB inh	NR2E3 ag-1	FGF22 binding	697 NFkB inh	NR2E3 ag-2
COCCNC(=S)N1CCC(c2nc(-c3ccc(N(C)C)cc3)no2)CC1	/	-10	0	/	-2	-22
CC(C)NC(=O)Nc1ccc2c(c1)C(=O)N(C)[C@@H]1CC[C@@H](CC(=O)NCc3ccc(F)cc3)O[C@H]1CO2	/	/	/	0	/	/
Cc1cc(NC(=O)CCN2C(=O)/C(=C/c3ccccc3Cl)SC2=S)no1	/	18	-3	0	0	-15
O=C(c1cnccn1)N1CC(=O)N2[C@H](CO)[C@H](c3ccc(/C=C/c4ccccc4)cc3)[C@@H]2C1	/	/	/	0	/	/
CCOc1cc2c(cc1OC)C(c1cccc([N+](=O)[O-])c1)NCC2 (stereo not given)	/	1	3	43*	-15	-5
COc1ccc(N2c3ccccc3CN(Cc3ccccc3)CC2Cc2cc(OC)c(OC)c(OC)c2)cc1 (stereo not given)	1	/	/	44*	/	0
CCOC(=O)Nc1ccc(NS(=O)(=O)c2ccc(C)cc2)cc1	206*	9	1	/	7	-21
Cc1c(Cl)cccc1Nc1ncccc1C(=O)OCC(O)CO (stereo not given)	/	-1	-3	/	3	/
O=C(Nc1cccnc1)c1ccc(COc2ccccc2Cl)o1	4	24	-1	/	17	-1
CNC[C@H]1Oc2c(NS(=O)(=O)c3ccccc3)cccc2C(=O)N([C@@H](C)CO)C[C@@H]1C	0[16.7 µM]	/	/	0	/	/
CCOc1nc(N2CCOCC2)nc(C)c1[N+](=O)[O-]	-9	4	3	44*	8	9
Cc1ccc(S(=O)(=O)Nc2ccc3nc(N)sc3c2)cc1	268*	15	-3	/	-33	25
C[C@@H]1CCCCO[C@@H](CN(C)C(=O)CCCN(C)C)[C@H](C)CN([C@@H](C)CO)C(=O)c2cc(NS(=O)(=O)c3cccs3)ccc2O1	7[16.7 µM]	/	/	1.3*	/	/
O=C(Cn1cnc([N+](=O)[O-])n1)N/N=C/c1ccc2ccccc2c1	/	-4	0	44*	-7	-13
Cc1[nH]c2ccccc2c1/C=N/NC(=O)c1cccc(S(=O)(=O)Nc2cccc(C(F)(F)F)c2)c1	/	7	7	43*	-15	12
CC(OC(=O)C1CC1)C(=O)Nc1cc(C(F)(F)F)ccc1Cl (stereo not given)	5	4	-4	44*	19	-34
CCN(CC)C(=O)CSc1nc2c(c(-c3cccnc3)c1C#N)CCCC2	/	3	-1	43*	-3	-12
COc1ccc(N2CCN(C(=O)Nc3ccc(S(=O)(=O)N(C)C)cc3)CC2)cc1	-2	-7	6	/	1	6
O=C(Cc1cccc2ccccc12)N/N=C/c1ccc(Sc2cccc3cccnc23)o1	/	2	3	/	-15	/
CCOCCCNC(=O)c1ccc2c(c1)ncn2C1CCCC1	3	11	0	/	-5	-32
CN(C)c1ccc(C(=S)N2CCCCC2)cc1	6	-20	1	43*	-2	5
COc1ccc(CNC(=O)C(c2ccc(C)o2)N(Cc2cccs2)C(=O)Cc2cccs2)cc1 (stereo not given)	158*	2	1	/	14	6
COc1ccc(/C=C2\SC(=S)N(CCC(=O)Nc3ccccc3C(=O)O)C2=O)cc1	-8	12	2	0	15	-23
O=C(COC(=O)Cn1cnc2ccccc21)Nc1cc2c(cc1Cl)C(=O)c1ccccc1C2=O	-1	-95	14	44*	-40	-43
CCc1ccc(NC(=O)c2cc(C)on2)cc1	-4	-145	-5	0	-119	-105
SMILES	miR122 inh	Jurkat NFkB inh	NR2E3 ag-1	FGF22 binding	697 NFkB inh	NR2E3 ag-2
Cc1ccc(-c2nnc(SCC(N)=O)n2C)cc1	2	3	3	43*	16	-7
CCc1ccc(/C=C2\SC(=S)N(CCCC(=O)NC3=NCCS3)C2=O)cc1	1	/	/	0	/	29
CCOC(=O)[C@@H]1[C@H]2COc3ccccc3[C@@H]2N2C(=O)N(c3ccc(F)cc3)C(=O)[C@@]12C	-4	-6	3	45*	-5	-32
CCN(C(=O)CSc1nnc(NCc2ccccc2)s1)C1CCS(=O)(=O)C1 (stereo not given)	30	-8	-3	43*	15	-8
CN1CCN(C(=S)NC(=O)/C=C/c2ccccc2Cl)CC1	/	0	-1	43*	1	-7
O/N=C/c1ccccc1Oc1ccc(Cl)cc1	/	15	2	1	-3	-19
O=C(Nc1ccccc1F)C(=Cc1sc(N2CCOCC2)nc1-c1ccccc1)C(=O)Nc1ccccc1F	/	17	3	44*	25	-21
CN(Cc1ccc(Br)cc1)C(=O)CCN1C(=O)c2cccc([N+](=O)[O-])c2C1=O	-5	-28	2	0	12	-12
CCOC(=O)C(CC)Sc1ccc2nnc(CCNS(=O)(=O)c3ccccc3)n2n1 (stereo not given)	1	3	1	44*	3	6
CN(C)C(=O)c1cccc(-c2ccc3c(c2)[C@H]2[C@H](CCN2C(=O)c2ccc(F)cc2)[C@@H](CO)N3C)c1	21[16.7 µM]	/	/	0	/	/
CC12CC(O)C3C(CCC4=CC(=O)CCC43C)C1CCC2=CCO (stereo not given)	-10	/	/	43*	/	5
COc1ccc(C(=O)NNC(=O)c2cccc3ccccc23)cc1	/	/	/	44*	/	-32
Cc1ccc2nc(C)c(C)nc2c1N	113*	5	-2	/	11	-37
COC(=O)C[C@H]1CC[C@H]2[C@@H](COC[C@H](O)CN2CCC(F)(F)F)O1	-3[16.7 µM]	/	/	0	/	/
O=c1[nH]c2ccc(Cl)cc2c(O)c1Cc1ccccc1	/	6	4	44*	6	-16
Cc1ccc(C2=NCCn3c2c2ccc(C(F)(F)F)cc2[n+]3[O-])cc1	4	-3	0	43*	-11	-10
COc1ccc(CNC(=O)N(C)C[C@H]2OCc3ccccc3-c3c(n(C)c4ccccc34)C(=O)N([C@H](C)CO)C[C@H]2C)cc1	/	/	/	-1	/	/
O=c1[nH]nc(-c2ccccc2)c2ccccc12	-11	10	-5	0	16	-8
